Assays:
[1] = Scavenging activity against NO generation in NOR1-induced cell culture; format: functional
Method in brief: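 Cultured-cell screen for scavenging of NO released by the NO donor NOR 1. Activity expressed as inhibitory ratio (IR) against NOR 1 action, with glycyrrhizin and carboxy-PTIO as reference compounds.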

[2] = Cytotoxicity against human Raji cells assessed as cell viability at 1000 mol ratio/TPA relative to control; format: cell-based; conditions: read-out: Activity
Method in brief: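 Raji cells stimulated with TPA at 32 pmol (20 ng), taken as 100% positive control. Test compound added at mol ratio to TPA of 1000, 500, 100 or 10 (1000:1 = 32 nmol). EBV-EA induction expressed as % of positive control; Raji cell viability recorded as % at the 1000 ratio. IC50 as mol ratio to TPA inhibiting 50% of control.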

Mus musculus [3] = species: Mus musculus; test: Inhibition of DMBA-induced carcinogenesis in mouse assessed as reduction in papilloma bearing mouse after 10 weeks; format: functional; design: scale not given: the % may be the effect or the level left
Method in brief: (§1)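 Mouse skin two-stage model, DMBA initiation and TPA promotion. Promotion with TPA 1.7 nmol; treated groups received 85 nmol test compound with each TPA application. Read-outs were % of mice bearing papillomas and mean papillomas per mouse, scored at 10 and 20 weeks. Papilloma numbers compared by Student's t-test.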

Mus musculus [4] = species: Mus musculus; test: Inhibition of DMBA-induced carcinogenesis in mouse assessed as reduction in papilloma bearing mouse after 20 weeks; format: functional; design: scale not given: the % may be the effect or the level left; method in brief: as §1
Mus musculus [5] = species: Mus musculus; test: Inhibition of DMBA-induced carcinogenesis in mouse assessed as number of papillomas per mouse after 10 weeks; format: functional; method in brief: as §1
Mus musculus [6] = species: Mus musculus; test: Inhibition of DMBA-induced carcinogenesis in mouse assessed as number of papillomas per mouse after 20 weeks; format: functional; method in brief: as §1
Raji [7] = test: Inhibition of TPA-induced Epstein-Barr virus early antigen in Raji cells at 10 mol ratio/TPA relative to control; values are per cent of control; conditions: human gammaherpesvirus 4
Raji [8] = test: Inhibition of TPA-induced Epstein-Barr virus early antigen in Raji cells at 500 mol ratio/TPA relative to control; values are per cent of control; conditions: human gammaherpesvirus 4
Raji [9] = test: Inhibition of TPA-induced Epstein-Barr virus early antigen in Raji cells at 100 mol ratio/TPA relative to control; values are per cent of control; conditions: human gammaherpesvirus 4
Raji [10] = test: Inhibition of TPA-induced Epstein-Barr virus early antigen in Raji cells at 1000 mol ratio/TPA relative to control; values are per cent of control; conditions: human gammaherpesvirus 4
Mus musculus [11] = test: Inhibition of peroxynitrite-induced carcinogenesis in po dosed mouse skin assessed as incidence of papilloma bearing mouse after 20 weeks; format: functional; design: scale not given: the % may be the effect or the level left
Method in brief: (§2)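 Mouse back shaved and initiated topically with peroxynitrite (PN) 390 nmol in 1 mM NaOH (0.1 mL). Test compound given orally at 0.0025% in drinking water from 1 week before to 1 week after initiation. From 1 week after initiation, TPA (1 μg, 1.7 nmol) in acetone applied twice weekly. 15 mice per group. Papilloma incidence and papillomas per mouse recorded weekly for 20 weeks; papillomas counted once about 1 mm × 1 mm. Student's t-test used.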

Mus musculus [12] = test: Inhibition of peroxynitrite-induced carcinogenesis in po dosed mouse skin assessed as reduction in papilloma bearing animals after 20 weeks; format: functional; method in brief: as §2

Row | SMILES | inhibitory ratio (IR) against NOR 1 action [1] | viability at 1000 mol ratio/TPA [2] [%] | Activity (Mus musculus [3]) [%] | Activity (Mus musculus [4]) [%] | Activity (Mus musculus [5]) | Activity (Mus musculus [6]) | level, % of control (Raji [7]) [%] | level, % of control (Raji [8]) [%] | level, % of control (Raji [9]) [%] | level, % of control (Raji [10]) [%] | Activity (Mus musculus [11]) [%] | Activity (Mus musculus [12])
1 | C=C(C)/C=C/C[C@@H](C)[C@H]1CC[C@@]2(C)[C@@H]3C=C[C@@]45O[C@@H](OC)[C@]3(CC[C@]12C)[C@@H]4CC[C@H](O)C5(C)C | 2 | 70 | 33 | 80 | 1.7 | 4 | 82.7 | 18.5 | 60.2 | 0 | – | –
2 | CO[C@@H]1O[C@]23C=C[C@@H]4[C@@]1(CC[C@]1(C)[C@@H]([C@H](C)C/C=C/C(C)(C)OC)CC[C@@]41C)[C@@H]2CC[C@H](O)C3(C)C | 1.9 | 70 | 33 | 80 | 2.1 | 3.9 | 83.9 | 19 | 42.4 | 0 | 80 | 4.5
3 | CC1(C)[C@@H](O[C@H]2O[C@H](C(=O)O)[C@@H](O)[C@H](O)[C@H]2O[C@@H]2O[C@H](C(=O)O)[C@@H](O)[C@H](O)[C@H]2O)CC[C@]2(C)[C@H]3C(=O)C=C4[C@@H]5C[C@@](C)(C(=O)O)CC[C@]5(C)CC[C@@]4(C)[C@]3(C)CC[C@@H]12 [GLYCYRRHIZIN] | 2.2 | > 80 | – | – | – | – | 100 | 63.3 | 83.3 | 27.4 | – | –
